These results are taken from publication PMC5822492 (Pharmacognosy Magazine, 2018).

Structures are written as SMILES. Values after ≈ are worked out from the molar mass of the structure shown.

The subject of test [1] is microvessel outgrowth from rat aortic rings. The test can be described thus: Ex vivo rat aortic ring assay. The conditions noted are these: 12.5 μg/mL, day 5, not significantly different from suramin. The method in brief:
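Thoracic aortas from 10–12-week male Sprague Dawley rats were rinsed in HBSS with 2.5 µg/mL amphotericin B, cleaned and cut into 1 mm rings. Rings were embedded in fibrinogen (3 mg/mL)/thrombin gel in serum-free M199 with aprotinin, then fed M199 with 20% HIFCS and additives at 37°C, 5% CO2. Test compound ran 1.56–12.5 µg/mL, suramin positive, 1% DMSO negative. Day-5 sprouting area was measured (×4) in three experiments, six replicates each, as mean ± SD.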

The test system of test [2] is HepG2 cells. The test is described as follows: MTT cell proliferation inhibition, HepG2. The class given is cell-based. The conditions noted are these: Homo sapiens, HepG2, 72 h, read-out: IC50±SD. The method in brief:
(§1)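 HepG2 (passage 4–7), HUVEC and WRL68 cells (1 × 10^4) were exposed to test compound for 72 h, with 1% DMSO as negative control. Then 20 µL MTT (5 mg/mL in PBS) was added for 5 h at 37°C, 5% CO2. Absorbance was read at 570 nm against 630 nm reference, and viability expressed as percent of untreated cells. Triplicates were run and the experiment repeated three times.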

Test [3] has as its system WRL68 cells. The test is described as follows: MTT cell proliferation inhibition, WRL68. The class given is cell-based. The note with it: Homo sapiens, WRL68, 72 h, read-out: IC50±SD. In outline: as §1
In test [4] the test system is human umbilical vein endothelial cells (HUVEC). The test can be described thus: MTT cell proliferation inhibition, HUVEC. The format is cell-based. The note with it: 72 h. The method in brief:
as §1

The subject of test [5] is HUVECs tube formation. The test can be described thus: Endothelial cell tube formation assay. The class given is cell-based, human. The method in brief: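 HUVECs grown in ECM-2 were trypsinized and resuspended in basal medium with 0.1% BSA. 5 × 10^4 cells were seeded onto tube-formation matrix plates with test compound or suramin as positive control, for 4–6 h at 37°C, 5% CO2. After HBSS washes, tube junctions were counted at ×4 and expressed as percentage inhibition.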

Test [6] relates to chick chorioallantoic membrane neovascularization. The test is described as follows: Chorioallantoic membrane. The class given is in vivo, chicken. The note with it: 24 h, 6.25 and 12.5 μg/mL (Figure 3 legend). In outline:
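On fertilized eggs incubated from day 5 at 37°C in constant humidity, 5 mL albumin was aspirated and the eggs laid horizontally to detach the CAM. Test compound in 1.2% agarose disks went onto the CAM through a shell window, with agarose-only disks as negative control. The window was taped and eggs incubated 24 h. Vessels were counted from dissecting-microscope photographs as mean count per CAM.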

The test system of test [7] is HepG2 cells migration. The test can be described thus: Cell migration. The format is cell-based, human. The conditions noted are these: HepG2, 6.25, 12.5, 25 μg/mL, up to 96 h; untreated closed after 96 h. The method in brief: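 Confluent HepG2 monolayers were scratched and exposed to 6.25, 12.5 or 25 µg/mL test compound, with images taken at 0, 12, 24, 30, 48, 54, 72, 78 and 96 h. Gap distances were measured by inverted microscopy (×20), using ten fields per treatment and at least 10 readings per field. Cell-free area gave percentage wound closure.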

Test [8] relates to angiogenesis-related proteins of HepG2 cells. The test can be described thus: Human cytokine. The class given is cell-based. The note with it: HepG2, 6.25 μg/mL, cytokine array. In outline: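 HepG2 cells were exposed to 6.25 µg/mL test compound. Samples with a biotinylated detection-antibody cocktail were bound to a membrane antibody array of angiogenesis proteins carrying duplicate spots. Detection used streptavidin-HRP chemiluminescence on X-ray film with densitometry. Values are fold change versus untreated cultures.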

For test [9], the system named is VEGF, MMP-9 and NF-κB expression in HepG2 cells. The test can be described thus: Western blot analysis of VEGF, MMP-9 and NF-κB. The class given is cell-based, human. The note with it: 6.25 μg/mL, P < 0.05.
[10] abbreviates: Homo sapiens, HUVEC, read-out: inhibition of endothelial tube formation.

The term IC50 denotes the concentration that inhibits the measured activity by half. In general, inhibition refers to the drop in the measured response relative to a control, in per cent. For the molecule `C/C1=C\CC(C)(C)/C=C/C(=O)/C(C)=C/CC1` [ZER, zerumbone], the inhibition of neovascularization entry in [1] is recorded as “almost complete inhibition”. Besides, in [2], the IC50 was 6.2 ± 0.7 µg/mL (≈ 28.4 µM). Besides, the concentration for half-maximal inhibition (IC50) in test [3] was determined as 150 ± 0.4 µg/mL (≈ 687 µM). Besides, the IC50 in test [4] (Homo sapiens, read-out: IC50±SD, HUVEC, MTT, 72 h) was more than 50 µg/mL. Also, the “IC50±SD” value in [4] (MTT) came out at 62.0 ± 1.3 µg/mL (≈ 284 µM). Besides, the “effect on endothelial tube network” value in test [5] (HUVECs, 3.125 μg/mL) is “reduced the intensity of network structures and caused the formation of incomplete and broken tubules”. The inhibition at 12.5 µg/mL in [5] (setting [10]) was 89%. Besides, the “effect on CAM vasculature” value in test [6] is “vascular regression”. The scratch wound closure entry in [7] is reported as “not scratch closure”. In test [8], the MMP expression entry is “inhibited expression”, the VEGF expression entry was “inhibited expression”, the angiogenin expression result is recorded as “inhibited expression” and the angiopoietin expression entry was “inhibited expression”. Also, in [8], the endostatin expression entry is “increasing expression” and the thrombospondin expression result is “increasing expression”. In addition, in [9], the “Matrix metalloproteinase-9 (MMP-9) expression” value is given as “downregulation”, the NF-κB expression entry was “downregulation” and the VEGF expression entry is reported as “downregulation”.
As to `Cc1ccc(C(=O)Nc2ccc(S(=O)(=O)O)c3cc(S(=O)(=O)O)cc(S(=O)(=O)O)c23)cc1NC(=O)c1cccc(NC(=O)Nc2cccc(C(=O)Nc3cc(C(=O)Nc4ccc(S(=O)(=O)O)c5cc(S(=O)(=O)O)cc(S(=O)(=O)O)c45)ccc3C)c2)c1` [Suramin, reference compound], in test [5] (setting [10]), the inhibition at 100 µg/mL was determined as 96%.
